Experiment [1] has as its target Cannabinoid receptor 1 (Homo sapiens) (UniProt P21554). Nature of the experiment: Displacement of [3H]-CP55940 from CB1 receptor. In a few lines: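 Membranes in siliconated tubes were incubated with 0.5 nM [3H]-CP 55940 for 2 h at 22 C in Tris-HCl pH 7.4 with 10 mM MgCl2 and 1 mg/mL fatty acid-free BSA. BSA was also in the filter presoak and wash. Nonspecific binding was taken with 10 μM CP55940.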

Experiment [2] in a line: Displacement of [3H]-SCH23390 from dopamine D1 receptor high binding affinity site in lamb brain striatum membranes at 25 uM. In kind it is cell membranes, Ovis aries, Membrane. In a few lines: (§1)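 Lamb striatal membranes (0.5 mg prot/mL) in 50 mM Tris-HCl pH 7.4 with 10 mM MgCl2 were incubated 2 h at 22 C. Radioligand was 0.9 nM [3H]-SCH23390 (D1) or 0.7 nM [3H]-YM09151-2 (D2). Screens used 25 μM compound; competition used increasing concentrations. Nonspecific binding was taken with 10 μM SCH23390 (D1) or raclopride (D2). Bound ligand was filtered and counted. KD values came from a two-state dimer receptor model fit.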
(In general: In a radioligand displacement assay an active substance lowers the binding of a labelled ligand.)

The target in experiment [3] is T1, D(3) dopamine receptor (Homo sapiens, UniProt P35462). As to the kind of experiment: Displacement of [3H]-raclopride from human dopamine D3 receptor high binding affinity site expressed in CHO cells. In kind it is cell-based. In outline: (§2)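 Membranes (0.5 mg prot/mL) from CHO cells transiently transfected with 2 μg human D3R cDNA were incubated with 4 nM [3H]-raclopride and increasing competitor for 2 h at 22 C in Tris-HCl pH 7.4 with 10 mM MgCl2. Nonspecific binding was taken with 10 μM raclopride. High- and low-affinity KD values came from a two-state dimer receptor model fit. Triplicate.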

The target of experiment [4] is D(2) dopamine receptor (Homo sapiens) (UniProt P14416). As to the kind of experiment: Agonist activity at human dopamine D2 receptor expressed in CHO cells assessed as decrease of Akt phosphorylation at Ser473. In kind it is functional, cell-based. In outline:
(§3)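 Transiently transfected CHO cells (human D1R for D1 lines, D2R for D2 lines; 2 μg cDNA, PEI) were serum-starved 16 h. They were optionally pretreated 5 min with 5 or 50 μM antagonist (SCH23390 for D1R, raclopride for D2R), then given increasing ligand concentrations for 5 min. Lysates were western-blotted for phospho-ERK1/2 or P-Ser473Akt, normalized to total ERK. Mean ± SEM of four independent experiments.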

The target in experiment [5] is D(1A) dopamine receptor (Homo sapiens) (UniProt P21728). Nature of the experiment: Agonist activity at human dopamine D1 receptor expressed in CHO cells assessed as increase of ERK1/2 phosphorylation. In kind it is functional, cell-based. In a few lines:
as §3

In experiment [6] the target is Histamine H3 receptor (Homo sapiens) (UniProt Q9Y5N1). Nature of the experiment: Displacement of [3H]-RAMH from histamine H3 receptor. In a few lines: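 Membranes were incubated with 2.5 nM [3H]-RAMH for 2 h at 22 C in 50 mM Tris-HCl pH 7.4 with 10 mM MgCl2. Nonspecific binding was taken with 10 μM RAMH. Bound ligand was filtered and counted.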
Experiment [7] has as its target D(1A) dopamine receptor (Homo sapiens) (UniProt P21728). As to the kind of experiment: Agonist activity at human dopamine D1 receptor expressed in CHO cells assessed as increase of ERK1/2 phosphorylation in presence of SCH23390. The experiment is classed as functional, cell-based. In outline:
as §3

Experiment [8] has as its target Somatostatin receptor type 5 (Homo sapiens) (UniProt P35346). Nature of the experiment: Displacement of [125I]-Tyr11-somatostatin 14 from SST5 receptor. In a few lines: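 Membranes were incubated with 0.1 nM [125I]-Tyr11-somatostatin 14 for 3 h at 22 C in 50 mM Tris-HCl pH 7.4 with 10 mM MgCl2. Nonspecific binding was taken with 100 nM somatostatin. Bound ligand was separated by filtration and counted.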

For experiment [9], the target named is T1, D(3) dopamine receptor. As to the kind of experiment: Displacement of [3H]-raclopride from human dopamine D3 receptor low binding affinity site expressed in CHO cells. In kind it is cell-based. In a few lines: as §2
The target in experiment [10] is D(1A) dopamine receptor (Homo sapiens) (UniProt P21728). Nature of the experiment: Agonist activity at human dopamine D1 receptor expressed in CHO cells assessed as decrease of Akt phosphorylation at Ser473. In kind it is functional, cell-based. In outline: as §3
Experiment [11] in a line: Displacement of [3H]-YM09151-2 from dopamine D2 receptor high binding affinity site in lamb brain striatum membranes at 25 uM. The experiment is classed as cell membranes, Ovis aries, Membrane. In a few lines:
as §1

Experiment [12] concerns the target Metabotropic glutamate receptor 1 (Homo sapiens) (UniProt Q13255). Nature of the experiment: Displacement of [3H]-quisqualic acid from mGlu1 receptor. In a few lines:
(§4)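 Membranes were incubated with 27 nM [3H]-quisqualic acid for 2 h at 22 C in 50 mM Tris-HCl pH 7.4 with 10 mM MgCl2. Nonspecific binding was taken with 10 μM quisqualic acid. Bound ligand was filtered and counted.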

Experiment [13] concerns the target Metabotropic glutamate receptor 5 (Homo sapiens) (UniProt P41594). As to the kind of experiment: Displacement of [3H]-quisqualic acid from mGlu5 receptor. In a few lines:
as §4

For experiment [14], the target named is D(2) dopamine receptor (Homo sapiens) (UniProt P14416). As to the kind of experiment: Agonist activity at human dopamine D2 receptor expressed in CHO cells assessed as increase of ERK1/2 phosphorylation. In kind it is functional, cell-based. In a few lines:
as §3

Experiment [15] concerns the target D(1A) dopamine receptor (Homo sapiens) (UniProt P21728). As to the kind of experiment: Agonist activity at human dopamine D1 receptor expressed in CHO cells assessed as decrease of Akt phosphorylation at Ser473 in presence of SCH23390. In kind it is functional, cell-based. In outline: as §3
For experiment [16], the target named is D(2) dopamine receptor (Homo sapiens) (UniProt P14416). Nature of the experiment: Agonist activity at human dopamine D2 receptor expressed in CHO cells assessed as decrease of Akt phosphorylation at Ser473 in presence of raclopride. The experiment is classed as functional, cell-based. In a few lines:
as §3

Experiment [17] is described as follows: Displacement of [3H]-SCH23390 from dopamine D1 receptor low binding affinity site in lamb brain striatum membranes at 25 uM. In kind it is cell membranes, Ovis aries, Membrane. In outline:
as §1

Experiment [18] can be described thus: Displacement of [3H]-YM09151-2 from dopamine D2 receptor low binding affinity site in lamb brain striatum membranes at 25 uM. The experiment is classed as cell membranes, Ovis aries, Membrane. In a few lines:
as §1

Experiment [19] deals with D(2) dopamine receptor (Homo sapiens) (UniProt P14416). Nature of the experiment: Agonist activity at human dopamine D2 receptor expressed in CHO cells assessed as increase of ERK1/2 phosphorylation in presence of raclopride. In kind it is functional, cell-based. In outline:
as §3

Activity calls are given as the source filed them. The calls are words filed in the database; no cut-off is given here.

As a reminder, the Kd is the concentration at which binding is half-saturated. Read a low Kd as tighter binding.

D(1A) dopamine receptor (Homo sapiens), sequence (P21728 whole entry): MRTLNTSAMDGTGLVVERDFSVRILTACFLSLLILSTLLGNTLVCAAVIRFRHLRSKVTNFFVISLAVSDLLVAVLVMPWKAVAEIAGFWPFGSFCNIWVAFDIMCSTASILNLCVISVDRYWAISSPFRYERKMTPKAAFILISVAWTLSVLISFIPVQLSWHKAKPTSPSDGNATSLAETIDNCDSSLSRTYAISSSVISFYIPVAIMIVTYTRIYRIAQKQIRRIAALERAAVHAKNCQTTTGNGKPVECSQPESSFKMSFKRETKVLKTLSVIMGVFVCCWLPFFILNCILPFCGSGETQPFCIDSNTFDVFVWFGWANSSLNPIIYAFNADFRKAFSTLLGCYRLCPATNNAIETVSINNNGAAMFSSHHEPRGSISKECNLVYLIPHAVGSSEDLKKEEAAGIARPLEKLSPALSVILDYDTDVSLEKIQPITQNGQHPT
D(2) dopamine receptor (Homo sapiens), sequence (P14416 whole entry): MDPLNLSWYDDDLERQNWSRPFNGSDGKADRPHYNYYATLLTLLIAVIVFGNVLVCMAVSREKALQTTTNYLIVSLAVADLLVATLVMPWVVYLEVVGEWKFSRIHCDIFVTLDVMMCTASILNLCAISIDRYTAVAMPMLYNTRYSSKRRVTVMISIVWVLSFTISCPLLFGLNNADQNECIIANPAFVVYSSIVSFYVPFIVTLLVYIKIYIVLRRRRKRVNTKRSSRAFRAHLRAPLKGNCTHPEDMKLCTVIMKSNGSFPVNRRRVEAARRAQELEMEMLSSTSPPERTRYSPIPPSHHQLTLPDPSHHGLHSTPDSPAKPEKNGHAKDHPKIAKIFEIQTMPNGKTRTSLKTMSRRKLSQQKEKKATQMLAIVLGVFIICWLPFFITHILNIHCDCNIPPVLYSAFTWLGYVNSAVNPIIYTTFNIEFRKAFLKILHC
T1 sequence (P35462 whole entry): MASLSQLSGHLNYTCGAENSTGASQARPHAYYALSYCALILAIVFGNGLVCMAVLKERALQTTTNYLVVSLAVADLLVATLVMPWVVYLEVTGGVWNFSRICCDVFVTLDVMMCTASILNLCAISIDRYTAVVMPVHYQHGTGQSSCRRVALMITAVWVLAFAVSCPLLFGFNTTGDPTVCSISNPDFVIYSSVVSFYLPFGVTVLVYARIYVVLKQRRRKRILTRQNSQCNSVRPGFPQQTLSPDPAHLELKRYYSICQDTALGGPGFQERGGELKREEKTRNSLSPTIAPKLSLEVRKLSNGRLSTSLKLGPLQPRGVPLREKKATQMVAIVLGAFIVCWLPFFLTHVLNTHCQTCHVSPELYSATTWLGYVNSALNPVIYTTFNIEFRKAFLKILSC
Metabotropic glutamate receptor 5 (Homo sapiens), sequence (P41594 21-1212 limits assumed): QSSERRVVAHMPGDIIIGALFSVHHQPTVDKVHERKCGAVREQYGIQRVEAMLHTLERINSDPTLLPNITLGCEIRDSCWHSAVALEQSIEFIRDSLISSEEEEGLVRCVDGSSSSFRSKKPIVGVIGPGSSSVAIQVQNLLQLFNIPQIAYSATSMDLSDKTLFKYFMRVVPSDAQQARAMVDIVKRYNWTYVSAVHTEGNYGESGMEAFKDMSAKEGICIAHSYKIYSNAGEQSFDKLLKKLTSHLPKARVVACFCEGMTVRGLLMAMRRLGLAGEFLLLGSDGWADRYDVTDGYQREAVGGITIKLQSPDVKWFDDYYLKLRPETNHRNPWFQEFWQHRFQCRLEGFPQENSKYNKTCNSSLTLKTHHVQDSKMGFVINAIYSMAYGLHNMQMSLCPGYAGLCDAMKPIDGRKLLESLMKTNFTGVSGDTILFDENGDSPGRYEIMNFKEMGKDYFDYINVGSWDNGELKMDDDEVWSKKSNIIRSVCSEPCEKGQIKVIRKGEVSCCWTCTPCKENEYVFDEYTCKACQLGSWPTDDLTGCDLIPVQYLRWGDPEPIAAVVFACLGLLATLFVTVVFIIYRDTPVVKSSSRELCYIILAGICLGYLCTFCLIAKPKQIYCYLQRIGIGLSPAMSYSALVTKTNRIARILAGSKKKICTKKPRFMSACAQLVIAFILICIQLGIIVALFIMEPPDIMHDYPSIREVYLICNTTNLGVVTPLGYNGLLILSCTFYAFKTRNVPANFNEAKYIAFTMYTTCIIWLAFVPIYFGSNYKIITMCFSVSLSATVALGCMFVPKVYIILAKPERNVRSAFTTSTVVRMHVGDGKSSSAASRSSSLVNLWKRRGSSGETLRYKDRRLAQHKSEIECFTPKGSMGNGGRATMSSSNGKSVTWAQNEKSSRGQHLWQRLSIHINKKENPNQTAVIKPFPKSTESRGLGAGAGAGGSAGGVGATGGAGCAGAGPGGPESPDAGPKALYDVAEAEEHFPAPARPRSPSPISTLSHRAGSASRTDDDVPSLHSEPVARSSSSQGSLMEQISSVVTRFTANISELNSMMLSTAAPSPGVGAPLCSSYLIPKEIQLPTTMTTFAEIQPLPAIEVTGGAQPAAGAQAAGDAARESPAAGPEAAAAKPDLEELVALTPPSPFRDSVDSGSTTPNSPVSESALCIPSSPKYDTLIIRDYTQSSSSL
Metabotropic glutamate receptor 1 (Homo sapiens), sequence (Q13255 19-1194 limits assumed): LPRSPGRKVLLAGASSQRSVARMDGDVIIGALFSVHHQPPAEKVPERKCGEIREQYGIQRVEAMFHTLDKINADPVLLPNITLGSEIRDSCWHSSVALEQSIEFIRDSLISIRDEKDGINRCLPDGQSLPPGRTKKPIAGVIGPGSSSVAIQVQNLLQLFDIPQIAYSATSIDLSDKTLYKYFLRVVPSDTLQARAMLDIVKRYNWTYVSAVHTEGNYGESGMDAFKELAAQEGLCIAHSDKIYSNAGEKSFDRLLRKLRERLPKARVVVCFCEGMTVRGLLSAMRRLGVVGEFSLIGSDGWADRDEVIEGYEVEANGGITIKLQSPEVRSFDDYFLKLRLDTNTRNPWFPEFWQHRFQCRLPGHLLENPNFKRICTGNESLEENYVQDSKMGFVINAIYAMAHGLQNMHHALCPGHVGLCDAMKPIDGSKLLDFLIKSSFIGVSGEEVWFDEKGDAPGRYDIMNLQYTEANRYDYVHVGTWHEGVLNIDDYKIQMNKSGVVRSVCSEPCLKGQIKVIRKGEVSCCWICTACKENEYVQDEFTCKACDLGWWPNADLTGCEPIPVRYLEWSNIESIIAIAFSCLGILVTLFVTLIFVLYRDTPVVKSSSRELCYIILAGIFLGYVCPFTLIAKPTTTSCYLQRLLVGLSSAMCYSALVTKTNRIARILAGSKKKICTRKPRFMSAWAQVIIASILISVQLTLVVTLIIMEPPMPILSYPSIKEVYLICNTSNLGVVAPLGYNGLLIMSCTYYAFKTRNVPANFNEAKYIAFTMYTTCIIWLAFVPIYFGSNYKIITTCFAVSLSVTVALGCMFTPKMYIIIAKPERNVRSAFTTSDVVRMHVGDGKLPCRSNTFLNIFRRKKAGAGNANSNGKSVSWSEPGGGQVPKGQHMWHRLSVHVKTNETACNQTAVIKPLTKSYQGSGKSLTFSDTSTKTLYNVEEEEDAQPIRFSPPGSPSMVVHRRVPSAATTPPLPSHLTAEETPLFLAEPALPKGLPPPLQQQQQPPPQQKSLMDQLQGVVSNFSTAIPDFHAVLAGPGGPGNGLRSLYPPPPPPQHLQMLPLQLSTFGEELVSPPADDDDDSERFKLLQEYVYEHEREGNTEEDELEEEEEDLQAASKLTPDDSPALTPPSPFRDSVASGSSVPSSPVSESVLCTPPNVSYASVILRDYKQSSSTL
Cannabinoid receptor 1 (Homo sapiens), sequence (P21554 whole entry): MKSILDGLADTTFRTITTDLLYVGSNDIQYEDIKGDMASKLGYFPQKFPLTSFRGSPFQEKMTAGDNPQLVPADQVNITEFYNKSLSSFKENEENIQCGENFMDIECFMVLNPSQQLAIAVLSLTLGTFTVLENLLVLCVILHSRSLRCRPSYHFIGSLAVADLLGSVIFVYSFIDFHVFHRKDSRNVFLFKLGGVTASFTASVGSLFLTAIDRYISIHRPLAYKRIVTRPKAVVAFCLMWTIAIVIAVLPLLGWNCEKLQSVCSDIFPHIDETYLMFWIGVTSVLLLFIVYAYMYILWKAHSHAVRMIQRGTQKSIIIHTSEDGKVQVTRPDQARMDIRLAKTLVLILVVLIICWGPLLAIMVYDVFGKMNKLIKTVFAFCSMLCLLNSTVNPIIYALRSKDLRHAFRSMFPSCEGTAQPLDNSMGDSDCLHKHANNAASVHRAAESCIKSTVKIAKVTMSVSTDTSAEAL
Somatostatin receptor type 5 (Homo sapiens), sequence (P35346 whole entry): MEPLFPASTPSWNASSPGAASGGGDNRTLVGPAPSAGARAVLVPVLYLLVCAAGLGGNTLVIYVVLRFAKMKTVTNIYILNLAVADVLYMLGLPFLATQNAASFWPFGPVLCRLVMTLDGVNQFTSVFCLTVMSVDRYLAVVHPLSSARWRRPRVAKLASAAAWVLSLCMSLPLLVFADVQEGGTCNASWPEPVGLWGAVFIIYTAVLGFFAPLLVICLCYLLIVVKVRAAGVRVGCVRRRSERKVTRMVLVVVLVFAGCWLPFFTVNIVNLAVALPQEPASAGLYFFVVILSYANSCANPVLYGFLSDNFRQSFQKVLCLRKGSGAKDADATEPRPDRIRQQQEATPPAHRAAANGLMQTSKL
Histamine H3 receptor (Homo sapiens), sequence (Q9Y5N1 whole entry): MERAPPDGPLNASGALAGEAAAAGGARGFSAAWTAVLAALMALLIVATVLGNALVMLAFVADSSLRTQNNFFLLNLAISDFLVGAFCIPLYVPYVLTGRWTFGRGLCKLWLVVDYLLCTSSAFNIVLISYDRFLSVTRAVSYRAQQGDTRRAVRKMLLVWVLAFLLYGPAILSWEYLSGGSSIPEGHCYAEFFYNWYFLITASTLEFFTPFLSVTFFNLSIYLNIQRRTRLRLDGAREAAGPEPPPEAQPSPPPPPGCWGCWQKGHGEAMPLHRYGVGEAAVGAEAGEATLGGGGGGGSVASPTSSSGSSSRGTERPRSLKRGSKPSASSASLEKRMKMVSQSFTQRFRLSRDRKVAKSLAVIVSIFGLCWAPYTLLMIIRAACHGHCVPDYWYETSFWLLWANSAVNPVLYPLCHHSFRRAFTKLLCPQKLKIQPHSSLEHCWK

Take `CN1C[C@H](C(=O)N[C@@H](Cc2ccc([N+](=O)[O-])cc2)C(=O)N[C@@H](Cc2ccc(F)cc2)C(=O)N2CCCC(C(=O)NCCCCCC(=O)NCCCC[C@H](NC(=O)CCCC[C@H]3SC[C@H]4NC(=O)N[C@H]43)C(N)=O)C2)C=C2c3cccc4[nH]cc(c34)C[C@H]21` (some centres undefined): the outcome in [1], in experiment [6], in experiment [7], in [8], in experiment [12] and in experiment [13] was inactive. Further, the outcome in experiment [15], in experiment [16] and in [19] was inactive. The Kd was 56 nM in experiment [2]; 23 nM at D(3) dopamine receptor [3]; 93 nM on D(3) dopamine receptor [9]; 17 nM in experiment [11]; 1500 nM in experiment [17]; 9000 nM in experiment [18]. Moreover, the Activity result in experiment [4], in [5], in experiment [10] and in experiment [14] was “Dose-dependent effect” each time.

For the origin of these results see ChEMBL document CHEMBL1671805, “Biotin ergopeptide probes for dopamine receptors” (J Med Chem, 2011).
